{"source": "paper PMC5504481", "about": "(Clinical and Translational Science, 2017)", "key": {"[1]": {"molecular_target": "T1, OATP1B1 (Homo sapiens, UniProt Q9Y6L6)", "T1 sequence (Q9Y6L6 1-691)": "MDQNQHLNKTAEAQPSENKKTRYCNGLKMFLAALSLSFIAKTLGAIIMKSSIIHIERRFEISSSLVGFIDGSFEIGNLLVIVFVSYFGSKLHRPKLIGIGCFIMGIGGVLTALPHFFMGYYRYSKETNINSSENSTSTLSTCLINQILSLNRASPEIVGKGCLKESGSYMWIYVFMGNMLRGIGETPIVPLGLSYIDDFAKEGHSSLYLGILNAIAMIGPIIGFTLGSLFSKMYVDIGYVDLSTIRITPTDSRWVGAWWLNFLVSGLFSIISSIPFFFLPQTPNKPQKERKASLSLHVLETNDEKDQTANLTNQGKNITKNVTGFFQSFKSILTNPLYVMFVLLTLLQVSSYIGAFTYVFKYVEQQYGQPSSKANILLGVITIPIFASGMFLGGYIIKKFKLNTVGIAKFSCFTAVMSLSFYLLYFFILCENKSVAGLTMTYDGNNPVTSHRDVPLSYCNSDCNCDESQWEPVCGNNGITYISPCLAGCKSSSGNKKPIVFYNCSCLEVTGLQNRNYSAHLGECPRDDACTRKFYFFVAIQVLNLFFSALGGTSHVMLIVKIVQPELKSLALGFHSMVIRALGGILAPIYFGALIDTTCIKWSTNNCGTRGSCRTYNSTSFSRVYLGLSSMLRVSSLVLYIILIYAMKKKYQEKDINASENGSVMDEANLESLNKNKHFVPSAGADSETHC", "format": "cell-based", "details": "for Transport rate in OATP1B1-transfected cells without rifampin: in 15 min, HEK293"}, "[2]": {"molecular_target": "T2, Oatp1b2 (Mus musculus, UniProt Q9JJL3)", "T2 sequence (Q9JJL3 1-689)": "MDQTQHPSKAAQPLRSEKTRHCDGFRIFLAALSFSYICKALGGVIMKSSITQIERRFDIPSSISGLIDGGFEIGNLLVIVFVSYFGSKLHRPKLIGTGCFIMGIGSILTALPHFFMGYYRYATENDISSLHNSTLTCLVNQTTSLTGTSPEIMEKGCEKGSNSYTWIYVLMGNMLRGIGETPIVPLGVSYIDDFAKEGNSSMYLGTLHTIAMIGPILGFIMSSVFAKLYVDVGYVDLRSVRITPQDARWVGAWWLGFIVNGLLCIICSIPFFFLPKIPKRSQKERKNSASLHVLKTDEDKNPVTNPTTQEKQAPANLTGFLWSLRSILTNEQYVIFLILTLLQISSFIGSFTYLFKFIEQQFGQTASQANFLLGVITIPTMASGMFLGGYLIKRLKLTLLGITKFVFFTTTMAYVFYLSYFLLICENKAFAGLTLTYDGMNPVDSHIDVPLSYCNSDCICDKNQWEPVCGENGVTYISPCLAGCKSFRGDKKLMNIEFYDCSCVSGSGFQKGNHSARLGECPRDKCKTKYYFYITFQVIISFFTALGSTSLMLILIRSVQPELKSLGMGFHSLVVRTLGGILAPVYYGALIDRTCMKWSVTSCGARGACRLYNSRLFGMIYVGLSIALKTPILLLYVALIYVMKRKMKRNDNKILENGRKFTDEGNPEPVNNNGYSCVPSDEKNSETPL", "format": "cell-based", "details": "for Transport rate in Oatp1b2-transfected cells without rifampin: in 15 min, HEK293"}, "[3]": {"format": "in vivo, mice", "details": "for Effect of Oatp1b2-deficiency and/or rifampin pretreatment on plasma levels: mice, rifampin 20 mg/kg", "procedure,_shortened": "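Female DBA1/lacJ mice, knockout and age-matched wildtype, n=4 per group, fasted 3 h before and during the study. Rifampin was given i.v. 5 min before sorafenib gavage in Cremophor EL/ethanol (1:1) diluted 1:4 with water. Plasma was sampled at 0.25–7.5 h and liver at 7.5 h. Analytes were measured by LC-MS/MS. Liver was normalized to plasma; geometric means (95% CI) were compared by ANOVA.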"}, "[4]": {"format": "in vivo, human"}, "[5]": {"details": "oral sorafenib, humans; cited from earlier work"}, "[6]": {"details": "cited from earlier work"}, "[7]": {"experiment": "Adverse events and laboratory tests during the clinical study", "format": "in vivo, human", "details": "patients on sorafenib; rifampin 600 mg x 2, midazolam 2.5 mg i.v.", "procedure,_shortened": "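Sorafenib-treated patients were at steady state (≥14 days on the same dose) with creatinine <1.25×ULN, bilirubin <1.25×ULN, aminotransferases <5×ULN and PT ≤1.5×ULN or INR <1.5 at entry. Rifampin was given fasting the day before and the day of sampling, 1 h before sorafenib. Sorafenib dose changes and CYP3A4-affecting comedication were barred. Adverse events were graded by CTCAE v4.03.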"}, "[8]": {"molecular_target": "T1, OATP1B1", "experiment": "Transcellular", "format": "cell-based", "details": "rifampin 100 μM; SG 1 μM; MDCKII-OATP1B1"}, "[9]": {"tested_on": "OATP1B1", "details": "cited from earlier work"}, "[10]": {"details": "patients, with versus without rifampin"}, "[11]": {"details": "rifampin preincubation 30 μM (legend: 20 μM), SG 10 μM, 15 min"}, "[12]": {"details": "rifampin preincubation 30 μM, E2G 0.1 μM, 15-min incubation"}}, "note": "Values joined by “and” are separate entries in the source; they are usually repeats but may differ in a detail not shown here. Identical values can stand only once."}
{"smiles": "C[C@]12CC[C@@H]3c4ccc(O)cc4CC[C@H]3[C@@H]1CC[C@@H]2O[C@@H]1O[C@H](C(=O)O)[C@@H](O)[C@H](O)[C@H]1O", "note": "[E2G, estradiol‐17β‐D‐glucuronide]", "values": [{"measurement": "Transport rate in OATP1B1-transfected cells without rifampin", "setting": "[1]; E2G 0.1 μM, SG 10 μM", "result": 4.77, "unit": "pmol/mg protein"}, {"measurement": "Transport rate in Oatp1b2-transfected cells without rifampin", "setting": "[2]; E2G 0.1 μM, SG 10 μM", "result": 26.73, "unit": "pmol/mg protein"}]}
{"smiles": "CNC(=O)c1cc(Oc2ccc(NC(=O)N(c3ccc(Cl)c(C(F)(F)F)c3)[C@@H]3O[C@H](C(=O)O)[C@@H](O)[C@H](O)[C@H]3O)cc2)ccn1", "note": "[SG, sorafenib‐β‐D‐glucuronide]", "values": [{"measurement": "Transport rate in OATP1B1-transfected cells without rifampin", "setting": "[1]; E2G 0.1 μM, SG 10 μM", "result": 57.46, "unit": "pmol/mg protein"}, {"measurement": "Transport rate in Oatp1b2-transfected cells without rifampin", "setting": "[2]; E2G 0.1 μM, SG 10 μM", "result": 770.17, "unit": "pmol/mg protein"}, {"measurement": "Increase in SG AUC0-7.5h with Oatp1b2-deficiency", "setting": "[3]; Oatp1b2(-/-) versus wildtype mice, sorafenib 10 mg/kg oral", "result": 8, "unit": "fold"}, {"measurement": "Reduction of liver-to-plasma ratio of SG", "setting": "[3]; wildtype mice pretreated with rifampin 20 mg/kg, 7.5 h after sorafenib 10 mg/kg", "result": "~90", "unit": "%"}, {"measurement": "Increase of SG levels by rifampin in humans", "setting": "[4]; humans", "result": "~2", "unit": "fold"}, {"measurement": "Mean metabolic ratio of SG to sorafenib during rifampin administration", "setting": "[4]; [10]", "result": "significantly increased"}, {"measurement": "Detection of SG in feces", "setting": "[5]", "result": "not detectable"}, {"measurement": "Mean steady-state (trough) concentration (Css)", "setting": "[6]; 16 cancer patients, sorafenib 90 mg/m^2 oral, days 7, 13 and 21", "result": 954, "unit": "ng/mL"}]}
{"smiles": "CNC(=O)c1cc(Oc2ccc(NC(=O)Nc3ccc(Cl)c(C(F)(F)F)c3)cc2)cc[n+]1[O-]", "note": "[Sorafenib N-oxide, sorafenib‐N‐oxide]", "values": [{"measurement": "Effect of Oatp1b2-deficiency and/or rifampin pretreatment on plasma levels", "setting": "[3]; sorafenib 10 mg/kg oral", "result": "did not substantially affect"}, {"measurement": "Extent of sorafenib-N-oxide formation between treatment cycles", "setting": "[4]; [10]", "result": "not different"}]}
{"smiles": "CNC(=O)c1cc(Oc2ccc(NC(=O)Nc3ccc(Cl)c(C(F)(F)F)c3)cc2)ccn1", "note": "[Sorafenib, sorafenib]", "values": [{"measurement": "Effect of Oatp1b2-deficiency and/or rifampin pretreatment on plasma levels", "setting": "[3]; sorafenib 10 mg/kg oral", "result": "did not substantially affect"}, {"measurement": "Fraction of the dose eliminated as oxidative metabolites", "setting": "[5]", "result": "less than 5%"}, {"measurement": "Fraction of the dose eliminated as sorafenib-β-D-glucuronide (SG)", "setting": "[5]", "result": 15, "unit": "%"}, {"measurement": "Influence of the CYP3A4 inhibitor ketoconazole on PK", "setting": "[6]; healthy male volunteers, single-dose sorafenib", "result": "no influence"}, {"measurement": "Variation in exposure between patients receiving the same therapeutic regimen", "setting": "[6]; oral sorafenib", "result": "up to 90%"}, {"measurement": "Decrease in systemic exposure with neomycin", "setting": "[6]; ref Nexavar package insert", "result": "more than 50%"}]}
{"smiles": "COc1ccccc1Oc1c(NS(=O)(=O)c2ccc(C(C)(C)C)cc2)nc(-c2ncccn2)nc1OCCO", "note": "[bosentan]", "values": [{"measurement": "Change in systemic exposure with extended rifampin exposure", "setting": "[6]; rifampin 600 mg once daily for 6.5 days", "result": "–58%"}, {"measurement": "Change in systemic exposure with acute rifampin exposure", "setting": "[6]; rifampin 600 mg once daily, 1–2 doses", "result": "+500%"}]}
{"smiles": "Cc1ncc2n1-c1ccc(Cl)cc1C(c1ccccc1F)=NC2", "note": "[midazolam]", "values": [{"measurement": "Toxicities attributable to the drug during the clinical study", "setting": "[7]", "result": "no toxicities were observed"}]}
{"smiles": "CO[C@H]1/C=C/O[C@@]2(C)Oc3c(C)c(O)c4c(O)c(c(/C=N/N5CCN(C)CC5)c(O)c4c3C2=O)NC(=O)/C(C)=C\\C=C\\[C@H](C)[C@H](O)[C@@H](C)[C@@H](O)[C@@H](C)[C@H](OC(C)=O)[C@@H]1C", "note": "[rifampin]", "values": [{"measurement": "Reduction of intracellular uptake of SG by OATP1B1", "setting": "[1]; [11]", "result": 92, "unit": "%"}, {"measurement": "Inhibition of E2G uptake by human OATP1B1", "setting": "[1]; [12]", "result": "strongly inhibited"}, {"measurement": "Reduction of intracellular uptake of SG by Oatp1b2", "setting": "[2]; [11]", "result": 97, "unit": "%"}, {"measurement": "Inhibition of E2G uptake by mouse Oatp1b2", "setting": "[2]; [12]", "result": "strongly inhibited"}, {"measurement": "Effect of rifampin on OATP1B1-mediated basal-to-apical translocation of SG", "setting": "[8]", "result": "diminished"}, {"measurement": "Toxicities attributable to the drug during the clinical study", "setting": "[7]", "result": "no toxicities were observed"}, {"measurement": "Plasma Cmax of unbound rifampin", "setting": "[6]", "result": "~1.3 μM and 1.1 mg/L"}, {"measurement": "Substrate-dependent variation in IC50 values for inhibition of OATP1B1", "setting": "[9]", "result": "up to 12 fold"}]}
